From ChEMBL document CHEMBL4138104, “Indole carboxylic acid esters of melampomagnolide B are potent anticancer agents against both hematological and solid tumor cells” (Eur J Med Chem, 2017)

What was measured:
[1] = system: K562; experiment: Growth inhibition of human K562 cells incubated for 48 hrs by sulforhodamine B assay; type: functional; settings: K562, 48 h
Method in brief: (§1)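 NCI-60 screen. Compounds were dosed at five concentrations spanning 10^-4 to 10^-8 M for 48 h at 37 °C. Cells were TCA-fixed, stained with 0.4% SRB and read at 515 nm against time-zero and vehicle controls. GI50 is the concentration giving a 50% reduction in net protein increase.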

[2] = system: SR; experiment: Growth inhibition of human SR cells incubated for 48 hrs by sulforhodamine B assay; type: functional
Method in brief: (§2)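 NCI-60 screen run at NCI. Cells grown in RPMI medium with 5% FBS and 2 mM L-glutamine, plated at 5,000–40,000 cells/well, and preincubated 24 h at 37 °C. Time-zero plates were TCA-fixed. Compounds came from DMSO stocks and were tested at five concentrations from 10^-4 to 10^-8 M for 48 h. Cells were then TCA-fixed, stained with 0.4% SRB, and OD read at 515 nm. GI50 is the concentration giving a 50% reduction in net protein increase versus control.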

[3] = system: EKVX; experiment: Growth inhibition of human EKVX cells incubated for 48 hrs by sulforhodamine B assay; type: functional; method in brief: as §1
[4] = system: HOP-62; experiment: Growth inhibition of human HOP62 cells incubated for 48 hrs by sulforhodamine B assay; type: functional; settings: HOP-62, 48 h; method in brief: as §1
[5] = system: COLO 205; experiment: Growth inhibition of human COLO205 cells incubated for 48 hrs by sulforhodamine B assay; type: functional; settings: COLO 205, 48 h; method in brief: as §1
[6] = system: SNB-75; experiment: Growth inhibition of human SNB75 cells incubated for 48 hrs by sulforhodamine B assay; type: functional; settings: SNB-75, 48 h; method in brief: as §2
[7] = system: M14; experiment: Growth inhibition of human M14 cells incubated for 48 hrs by sulforhodamine B assay; type: functional; settings: M14, 48 h; method in brief: as §1
[8] = system: MDA-MB-435; experiment: Growth inhibition of human MDA-MB-435 cells incubated for 48 hrs by sulforhodamine B assay; type: functional; settings: MDA-MB-435, 48 h; method in brief: as §1
[9] = system: SK-MEL-2; experiment: Growth inhibition of human SK-MEL-2 cells incubated for 48 hrs by sulforhodamine B assay; type: functional; settings: SK-MEL-2, 48 h; method in brief: as §1
[10] = system: SK-MEL-5; experiment: Growth inhibition of human SK-MEL-5 cells incubated for 48 hrs by sulforhodamine B assay; type: functional; settings: SK-MEL-5, 48 h; method in brief: as §1
[11] = system: IGROV-1; experiment: Growth inhibition of human IGROV1 cells incubated for 48 hrs by sulforhodamine B assay; type: functional; settings: IGROV-1, 48 h; method in brief: as §1
[12] = system: OVCAR-3; experiment: Growth inhibition of human OVCAR3 cells incubated for 48 hrs by sulforhodamine B assay; type: functional; settings: OVCAR-3, 48 h; method in brief: as §1
[13] = system: OVCAR-4; experiment: Growth inhibition of human OVCAR4 cells incubated for 48 hrs by sulforhodamine B assay; type: functional; settings: OVCAR-4, 48 h; method in brief: as §1
[14] = system: 786-0; experiment: Growth inhibition of human 786-0 cells incubated for 48 hrs by sulforhodamine B assay; type: functional; settings: 786-0, 48 h; method in brief: as §1
[15] = system: ACHN; experiment: Growth inhibition of human ACHN cells incubated for 48 hrs by sulforhodamine B assay; type: functional; method in brief: as §1
[16] = system: CAKI-1; experiment: Growth inhibition of human Caki1 cells incubated for 48 hrs by sulforhodamine B assay; type: functional; settings: CAKI-1, 48 h; method in brief: as §1
[17] = system: TK-10; experiment: Growth inhibition of human TK10 cells incubated for 48 hrs by sulforhodamine B assay; type: functional; settings: TK-10, 48 h; method in brief: as §2
[18] = system: PC-3; experiment: Growth inhibition of human PC3 cells incubated for 48 hrs by sulforhodamine B assay; type: functional; settings: PC-3, 48 h; method in brief: as §1
[19] = system: DU-145; experiment: Growth inhibition of human DU145 cells incubated for 48 hrs by sulforhodamine B assay; type: functional; settings: DU-145, 48 h; method in brief: as §1
[20] = system: MDA-MB-231; experiment: Growth inhibition of human MDA-MB-231/ATCC cells incubated for 48 hrs by sulforhodamine B assay; type: functional; settings: MDA-MB-231, 48 h; method in brief: as §1
[21] = system: Hs-578T; experiment: Growth inhibition of human Hs 578T cells incubated for 48 hrs by sulforhodamine B assay; type: functional; method in brief: as §1
[22] = system: T47D; experiment: Growth inhibition of human T47D cells incubated for 48 hrs by sulforhodamine B assay; type: functional; method in brief: as §2
[23] = system: MDA-MB-468; experiment: Growth inhibition of human MDA-MB-468 cells incubated for 48 hrs by sulforhodamine B assay; type: functional; settings: MDA-MB-468, 48 h; method in brief: as §1
[24] = Potency index, ratio of melampomagnolide-B EC50 to compound EC50 for human M9-ENL1 cells; type: functional
Method in brief: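 M9-ENL1 AML cells, derived by MLL-ENL transduction of human blood cells, were plated at 10^6 cells/mL in alpha-MEM with 5% human plasma, 20% FBS, SCF, IL-3, IL-7 and FLT3 ligand. Exposure was 24 h. Non-apoptotic (Annexin V/7-AAD double-negative) fraction was normalized to vehicle, in triplicate, to give EC50. PTL and MMB were run as reference controls.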

[25] = system: BT-549; experiment: Growth inhibition of human BT549 cells incubated for 48 hrs by sulforhodamine B assay; type: functional; settings: BT-549, 48 h; method in brief: as §1
[26] = Induction of apoptosis in AML01 cells isolated from acute myelogenous leukemia patient after 24 hrs by annexin V/7-AAD/propidium iodide staining-based flow cytometric method; type: functional, cell-based; settings: Homo sapiens, AML01, 24 h
Method in brief: (§3)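 Primary AML specimens from consenting patients were Ficoll-separated and some were cryopreserved. Cells were held 1 h in serum-free IMDM with 20% BIT 9500, LDL and beta-mercaptoethanol before drug. Drugs were diluted from DMSO stock into PBS, final DMSO ≤0.5%. Dosing was 0.5–10 μM for 24 h. Annexin V/7-AAD flow cytometry scored double-negative (non-apoptotic) cells, normalized to vehicle, in triplicate, and EC50 came from dose-response curves.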

[27] = Induction of apoptosis in AML02 cells isolated from acute myelogenous leukemia patient after 24 hrs by annexin V/7-AAD/propidium iodide staining-based flow cytometric method; type: functional, cell-based; settings: Homo sapiens; method in brief: as §3
[28] = Induction of apoptosis in AML03 cells isolated from acute myelogenous leukemia patient after 24 hrs by annexin V/7-AAD/propidium iodide staining-based flow cytometric method; type: functional, cell-based; settings: Homo sapiens; method in brief: as §3
[29] = Induction of apoptosis in AML04 cells isolated from acute myelogenous leukemia patient after 24 hrs by annexin V/7-AAD/propidium iodide staining-based flow cytometric method; type: functional, cell-based; settings: Homo sapiens; method in brief: as §3

Compound	GI50 [1] [nM]	GI50 [3] [nM]	GI50 [4] [nM]	GI50 [5] [nM]	GI50 [6] [nM]	GI50 [7] [nM]	GI50 [8] [nM]	GI50 [9] [nM]	GI50 [10] [nM]	GI50 [11] [nM]	GI50 [12] [nM]	GI50 [13] [nM]	GI50 [14] [nM]	GI50 [17] [nM]	GI50 [18] [nM]	GI50 [20] [nM]	GI50 [21] [nM]	GI50 [22] [nM]	GI50 [23] [nM]	Ratio IC50 [24]	also measured
C=C1C(=O)O[C@@H]2[C@H]3O[C@]3(C)CC/C=C(/COC(=O)c3cc4cc(F)ccc4[nH]3)CC[C@@H]12	2240	1580	2920	1640	11100	1890	1500	1950	1850	1440	1200	1670	1780	1830	1700	1590	2950	1560	1860	2 - 20	GI50 [2]: 2030 nM; GI50 [15]: 1460 nM; GI50 [16]: 1200 nM; GI50 [19]: 1670 nM
C=C1C(=O)O[C@@H]2[C@H]3O[C@]3(C)CC/C=C(/COC(=O)c3c[nH]c4ccccc34)CC[C@@H]12	270	310	820	240	200	220	240	230	200	250	200	250	320	280	380	190	610	400	190	2 - 20	GI50 [2]: 280 nM; GI50 [15]: 210 nM; GI50 [19]: 380 nM; GI50 [25]: 170 nM
C=C1C(=O)O[C@@H]2[C@H]3O[C@]3(C)CC/C=C(/COC(=O)CCCc3c[nH]c4ccccc34)CC[C@@H]12	2600	2020	6540	1860	12600	1660	1730	1960	1740	1630	1530	1660	1600	1640	1920	1780	3190	2170	1760	2 - 20	GI50 [2]: 1730 nM; GI50 [19]: 1670 nM; GI50 [25]: 1370 nM
C=C1C(=O)O[C@@H]2[C@H]3O[C@]3(C)CC/C=C(/COC(=O)c3cc4ccccc4o3)CC[C@@H]12	1150	2020	2480	1550	1340	1430	1430	1770	1520	1390	480	1560	1810	3010	1760	1640	2910	1350	1500	2 - 20	GI50 [2]: 1150 nM; GI50 [15]: 1440 nM; GI50 [19]: 1180 nM; GI50 [25]: 1480 nM
C=C1C(=O)O[C@@H]2[C@H]3O[C@]3(C)CC/C=C(/COC(=O)c3cc4cc(OC)ccc4[nH]3)CC[C@@H]12	560	1500	1640	1180	–	1270	620	1600	1740	1480	930	1630	1270	1280	1830	1580	3090	1300	1130	2 - 20	GI50 [15]: 810 nM; GI50 [16]: 1710 nM; GI50 [19]: 1030 nM; GI50 [25]: 1060 nM; EC50 [26]: 3000 nM; EC50 [27]: 3300 nM; EC50 [28]: 2200 nM; EC50 [29]: 3300 nM
C=C1C(=O)O[C@@H]2[C@H]3O[C@]3(C)CC/C=C(/COC(=O)c3cc4cc(Cl)ccc4[nH]3)CC[C@@H]12	1140	1400	2220	1720	570	1470	1240	1730	1910	1380	1250	1330	1510	1750	2420	1320	2250	1340	1890	2 - 20	GI50 [2]: 770 nM; GI50 [15]: 1350 nM; GI50 [16]: 1190 nM; GI50 [25]: 1310 nM
C=C1C(=O)O[C@@H]2C3O[C@]3(C)CC/C=C(\C)CC[C@@H]12 (stereo partly specified)	22600	17300	49000	–	48400	–	–	–	–	21100	17400	21500	–	–	–	–	–	–	–	–	GI50 [16]: 9350 nM; EC50 [26]: 5200 nM; EC50 [27]: 6300 nM; EC50 [28]: 1900 nM; EC50 [29]: 13000 nM
C=C1C(=O)O[C@@H]2[C@H]3O[C@]3(C)CC/C=C(/COC(=O)c3cc4ccccc4s3)CC[C@@H]12	810	1690	1810	1710	3520	1750	1330	1750	1750	1760	440	2080	1520	1550	1830	1970	2890	1470	1630	2 - 20	GI50 [2]: 520 nM; GI50 [15]: 1500 nM; GI50 [16]: 1460 nM; GI50 [19]: 1050 nM
C=C1C(=O)O[C@@H]2[C@H]3O[C@]3(C)CC/C=C(/COC(=O)c3cn(C)c4ccccc34)CC[C@@H]12	400	960	1810	1240	1090	1410	1350	1380	1420	690	380	1140	1460	1100	1470	1050	2390	1190	440	2 - 20	GI50 [2]: 340 nM; GI50 [15]: 820 nM; GI50 [19]: 1010 nM; GI50 [25]: 510 nM
